Data reported in ChEMBL document CHEMBL3272103, “Synthesis and central nervous system evaluation of some 5-alkoxy-3H-1,4-benzodiazepin-2(1H)-ones” (J Med Chem, 1977).

What was measured:
Mus musculus [1] = assay: CNS depressant activity in ip dosed mouse assessed as docility; type: functional
Method in brief: (§1)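 Behavioral observation in ip-dosed mice per a modified literature method, scoring ataxia, docility or loss of righting reflex. Ten animals per dose; ED50 in mg/kg ip.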

Mus musculus [2] = assay: Anticonvulsant activity in ip dosed mouse assessed as inhibition of N-sulfamoylhexahydroazepine-induced seizure; type: functional
Method in brief: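 Mice dosed ip with test compound, then challenged with the convulsant N-sulfamoylhexahydroazepine; protection against seizures scored per a literature method. Ten animals per dose; ED50 derived in mg/kg ip.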

Mus musculus [3] = assay: CNS depressant activity in mouse assessed as reduction in amphetamine-induced locomotor activity at 50 mg/kg, ip; type: functional; set-up: scale not given: the % may be the effect or the level left; conditions: route intraperitoneal
Method in brief: (§2)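 Mice given test compound ip alongside dl-amphetamine 4.0 mg/kg ip; locomotor activity recorded in photocell activity cages, five mice per group; expressed as % change in activity.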

Mus musculus [4] = assay: CNS depressant activity in ip dosed mouse assessed as ataxia; type: functional; method in brief: as §1
Mus musculus [5] = assay: CNS depressant activity in ip dosed mouse assessed as reinduction of anesthesia measured as loss of righting reflex compound administered immediately post recovery from hexobarbital anesthesia; type: functional
Mus musculus [6] = assay: CNS depressant activity in ip dosed mouse assessed as loss of righting reflex; type: functional; method in brief: as §1
[7] = Acute toxicity in ip dosed Wistar rat measured 2 hrs post dose; type: organism-based; conditions: in vivo
Mus musculus [8] = assay: CNS depressant activity in mouse assessed as reduction in amphetamine-induced locomotor activity at 18.8 mg/kg, ip; type: functional; set-up: scale not given: the % may be the effect or the level left; conditions: route intraperitoneal
Method in brief: (§3)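 Locomotor activity of mice recorded in photocell activity cages after dl-amphetamine 4.0 mg/kg ip plus test compound ip at the stated dose. Five mice per group; result given as % change in activity.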

Mus musculus [9] = assay: CNS depressant activity in ip dosed mouse assessed as induction of neurologic deficit by rotarod test; type: functional
Method in brief: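 Rotarod test per a literature method in ip-dosed mice; failure scored as neurological deficit. Ten animals per dose; ND50 in mg/kg ip.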

Mus musculus [10] = assay: CNS depressant activity in mouse assessed as reduction in amphetamine-induced locomotor activity at 51.2 mg/kg, ip; type: functional; set-up: scale not given: the % may be the effect or the level left; conditions: route intraperitoneal; method in brief: as §3
Mus musculus [11] = assay: CNS depressant activity in mouse assessed as reduction in amphetamine-induced locomotor activity at 100 mg/kg, ip; type: functional; set-up: scale not given: the % may be the effect or the level left; conditions: route intraperitoneal; method in brief: as §3
Mus musculus [12] = assay: CNS depressant activity in mouse assessed as reduction in amphetamine-induced locomotor activity at 25.6 mg/kg, ip; type: functional; set-up: scale not given: the % may be the effect or the level left; conditions: route intraperitoneal; method in brief: as §3
Mus musculus [13] = assay: CNS depressant activity in mouse assessed as reduction in amphetamine-induced locomotor activity at 75 mg/kg, ip; type: functional; set-up: scale not given: the % may be the effect or the level left; conditions: route intraperitoneal; method in brief: as §3
Mus musculus [14] = assay: CNS depressant activity in mouse assessed as reduction in amphetamine-induced locomotor activity at 150 mg/kg, ip; type: functional; set-up: scale not given: the % may be the effect or the level left; conditions: route intraperitoneal; method in brief: as §3
Mus musculus [15] = assay: CNS depressant activity in mouse assessed as reduction in amphetamine-induced locomotor activity at 1.5 mg/kg, ip; type: functional; set-up: scale not given: the % may be the effect or the level left; conditions: route intraperitoneal; method in brief: as §2

| Compound | ED50 (Mus musculus [1]) | ED50 (Mus musculus [2]) | Activity (Mus musculus [3]) | ED50 (Mus musculus [4]) | ED50 (Mus musculus [5]) | ED50 (Mus musculus [6]) | LD50 at 2 h [7] | Activity (Mus musculus [8]) | ED50 (Mus musculus [9]) | Activity (Mus musculus [10]) | Activity (Mus musculus [11]) | Activity (Mus musculus [12]) | Activity (Mus musculus [13]) | Activity (Mus musculus [14]) | Activity (Mus musculus [15]) |
| --- | --- | --- | --- | --- | --- | --- | --- | --- | --- | --- | --- | --- | --- | --- | --- |
| COC1=NCC(=O)N(C)c2ccc(Cl)cc21 | 59.3 mg/kg | > 50 mg/kg | 50% | 68 mg/kg | 16.5 mg/kg | 300 mg/kg | > 200 mg/kg |  |  |  |  |  |  |  |  |
| CCOC1=NCC(=O)N(C)c2ccc(Cl)cc21 | 42.8 mg/kg | 35.2 mg/kg |  | 45.3 mg/kg | 2.9 mg/kg | 39.3 mg/kg | 300 mg/kg | 93% | 68.5 mg/kg |  |  |  |  |  |  |
| CN1C(=O)CN=C(OCCBr)c2cc(Cl)ccc21 |  | > 102 mg/kg |  |  | > 102 mg/kg |  |  |  |  |  |  |  |  |  |  |
| CN1C(=O)CN=C(OCC(Cl)Cl)c2cc(Cl)ccc21 |  | 128 mg/kg |  |  | 143 mg/kg |  |  |  |  |  |  |  |  |  |  |
| CN1C(=O)CN=C(OCC(F)(F)F)c2cc(Cl)ccc21 |  | > 102 mg/kg |  |  | > 102 mg/kg |  |  |  |  | 48% |  |  |  |  |  |
| CCCOC1=NCC(=O)N(C)c2ccc(Cl)cc21 | 93.1 mg/kg | 38.2 mg/kg |  | 52.5 mg/kg | 19.2 mg/kg | 78.1 mg/kg | > 400 mg/kg |  |  | 50% |  |  |  |  |  |
| CC(OC1=NCC(=O)N(C)c2ccc(Cl)cc21)C(F)(F)F (configuration not stated) | 130 mg/kg | 100 mg/kg |  | 250 mg/kg | > 200 mg/kg | 288 mg/kg | 300 mg/kg |  | 123 mg/kg |  | 73% |  |  |  |  |
| C=CCOC1=NCC(=O)N(C)c2ccc(Cl)cc21 |  | 63.9 mg/kg |  |  | 54.4 mg/kg |  |  |  |  | 55% |  |  |  |  |  |
| C#CCOC1=NCC(=O)N(C)c2ccc(Cl)cc21 | 20.8 mg/kg | > 25 mg/kg |  | 22.7 mg/kg | 22.9 mg/kg | 28.5 mg/kg | 138 mg/kg |  |  |  |  | 44% |  |  |  |
| CN1C(=O)CN=C(Oc2ccccc2)c2cc(Cl)ccc21 |  | 50.1 mg/kg |  |  | > 102 mg/kg |  |  |  |  | 68% |  |  |  |  |  |
| CN1C(=O)CN=C(Oc2ccccc2F)c2cc(Cl)ccc21 | 240 mg/kg | > 200 mg/kg |  | 240 mg/kg | > 200 mg/kg | 428 mg/kg | 650 mg/kg |  | 146 mg/kg | 45% |  |  |  |  |  |
| Cc1cc(Cl)ccc1OC1=NCC(=O)N(C)c2ccc(Cl)cc21 |  | > 102 mg/kg |  |  | > 102 mg/kg |  |  |  |  | 36% |  |  |  |  |  |
| CCOC1=NCC(=O)N(CC)c2ccc(Cl)cc21 | 100 mg/kg | > 75 mg/kg |  | 100 mg/kg | 21.8 mg/kg | 600 mg/kg | 600 mg/kg |  |  |  |  |  | 5% |  |  |
| CCOC1=NCC(=O)N(c2ccccc2)c2ccc(Cl)cc21 | 300 mg/kg | > 150 mg/kg |  | 300 mg/kg | > 150 mg/kg | 300 mg/kg | 650 mg/kg |  |  |  |  |  |  | 50% |  |
| CCOC1=NCC(=O)N(C)c2cc(Cl)ccc21 | 56.5 mg/kg | 29.9 mg/kg |  | 67.7 mg/kg | 38.4 mg/kg | 74.4 mg/kg | 600 mg/kg |  | 61.8 mg/kg | 50% |  |  |  |  |  |
| CCOC1=NCC(=O)N(C)c2ccc([N+](=O)[O-])cc21 | 11.3 mg/kg | 87.8 mg/kg |  | 42.5 mg/kg | 9 mg/kg | 37.5 mg/kg | 600 mg/kg |  | 15.8 mg/kg | 27% |  |  |  |  |  |
| CCOC1=NCC(=O)N(C)c2ccc(C)cc21 | 137 mg/kg | > 102 mg/kg |  | 133 mg/kg | 18.4 mg/kg | 141 mg/kg | 300 mg/kg |  | 87.6 mg/kg | 44% |  |  |  |  |  |
| CCOC1=NCC(=O)N(C)c2c1cc(Cl)cc2[N+](=O)[O-] |  | > 102 mg/kg |  |  | > 102 mg/kg |  |  |  |  | 19% |  |  |  |  |  |
| CN1C(=O)CNC(=O)c2cc(Cl)cc([N+](=O)[O-])c21 |  | > 102 mg/kg |  |  | > 102 mg/kg |  |  |  |  | 24% |  |  |  |  |  |
| CN1C(=O)CNC(=O)c2cc(Cl)ccc21 |  | > 100 mg/kg |  |  | 39.4 mg/kg |  |  |  |  |  | 75% |  |  |  |  |
| CN1C(=O)CNC(=O)c2ccc(Cl)cc21 |  | > 102 mg/kg |  |  | > 102 mg/kg |  |  |  |  | 30% |  |  |  |  |  |
| CN1C(=O)CNC(=O)c2cc([N+](=O)[O-])ccc21 |  | > 102 mg/kg |  |  | > 102 mg/kg |  |  |  |  | 51% |  |  |  |  |  |
| Cc1ccc2c(c1)C(=O)NCC(=O)N2C |  | > 102 mg/kg |  |  | > 102 mg/kg |  |  |  |  | 62% |  |  |  |  |  |
| CN1C(=O)CN=C(c2ccccc2)c2cc(Cl)ccc21 [DIAZEPAM] | 4.1 mg/kg | 1.1 mg/kg | 8% | 21.9 mg/kg | 1.6 mg/kg | 8.9 mg/kg |  |  | 5.2 mg/kg |  |  |  |  |  |  |
| O=C1CN=C(c2ccccc2)c2cc([N+](=O)[O-])ccc2N1 [NITRAZEPAM] | 1.5 mg/kg | 1 mg/kg |  | 1.5 mg/kg | 0.8 mg/kg | 1.5 mg/kg | 733 mg/kg |  | 0.5 mg/kg |  |  |  |  |  | 50% |
